Data as given in the RNAGym collection of RNA variant scans (doi:10.1126/science.aae0568).
Variants at the floor of the assay were thinned out.

B1: tRNA (parent)
chain: GUUCCGUUGGCGUAAUGGUAACGCGUCUCCCUCCUAAGGAGAAGACUGCGGGUUCGAGUCCCGUACGGAACG

Variants of: B1
Assay: yeast fitness relative to wild type (ratio to wild type); higher = fitter; tRNA-Arg(CCU), competitive growth, 37 C, YPD
Method in brief: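 Variants of the tRNA-Arg(CCU) gene, chemically synthesised with a 3% per-site mutation rate at 69 sites, were placed at the native genomic locus in Saccharomyces cerevisiae. The pooled strains were competed in YPD at 37°C for 24 hours in six parallel replicates. Gene amplicons from the start population and from each end population were read by 100-nucleotide paired-end sequencing. Darwinian fitness relative to wild type came from changes in genotype frequencies; genotypes needed ≥ 100 starting reads, and estimates < 0.5 were set to 0.5.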

| Variant | yeast fitness |
| --- | --- |
| GUUCCGUUGGCGUUAUGGUAACGCGUCUCCCUCCUACGGAGAAGACUGCGGGUUCGAGUCCAGUAAGGAACG [A14U A37C C62A C66A] | 0.574 |
| GUUCCGUUGGCGUUAUGGUAACGCGUCUCCCUCCUACGGAGAAGACUGCGGGUUCGAGUCCCGUACGGAACG [A14U A37C] | 0.627 |
| GUUCCGUUGGCGUUAUGGUAACGCGUCUCCCUCCUAGGGAGAAGACUGCGGGUUCGAGUCCCGUACGGAACG [A14U A37G] | 0.6 |
| GUUCCGUUGGCGUUAUGGUAACGCGUCUCCCUCCUAAGGUGAAGACUGCGGGUUCGACUCCCGUACGGAACG [A14U A40U G58C] | 0.547 |
| GUUCCGUUGGCGUUAUGGUGACGCGUCUCGCUCCUAAGGAGCAGACUGCGGGUUCGAGUCCCGUACGGAGCG [A14U A20G C30G A42C A70G] | ≤ 0.5 |
| GUUCCGUUGGCGUUAUGGUAACGCGUCUCCCUCCUGAGGGGAAGACUGCGGGUUCGAGUCCCGUUCGGAACG [A14U A36G A40G A65U] | ≤ 0.5 |
| GUUCCGUUGGCGUUAUGGUAACGCGUCUCCCUCCUAAGGAGAGGACUGCGGGUUCGCGUGACGUACGGAACG [A14U A43G A57C C60G C61A] | ≤ 0.5 |
| GUUCCGUUGGCGUUAUGGUAGCGCGUCUCCCUCCUAAGGAGAAGACUGCGGGUUCGAGUCCCGUACGGACCG [A14U A21G A70C] | 0.543 |
| GUUCCGUUGGCGUUAUGGUAACGCGUCUCCCUCCUUAGGAGAAGACUGCGGGUUCGAGUCCCGUACGGUACG [A14U A36U A69U] | 0.629 |
| GUUCCGUUGGCGUUAUGGUAACGCGUCUCCCUCCUAAGGUGAAGACUGCGGGUUCGAGUCCCGUACGGUACG [A14U A40U A69U] | 0.592 |
| GUUCCGUUGGCGUUAUGGUAACGCGUCUCCCUCCUAAGGAGAUGGCUGCGGGUUCGAGUCCCGUACGGAACG [A14U A43U A45G] | 0.634 |
| GUUCCGUUGGCGUUAUGGUGACGAGUCUCCUUUCUAUGGAGAAGACUACGGGUUCGAGUCCCGUACGGUACG [A14U A20G C24A C31U C33U A37U G48A A69U] | ≤ 0.5 |
| GUUCCGUUGGCGUUAUGGUUACGCGUCUCCCUCCUAAGGAGAAGACUGCGGGUUCGAGUCCCGUAUAGAACG [A14U A20U C66U G67A] | ≤ 0.5 |
| GUUCCGUUGGCGUUAUGGUACCGCGUCUCCCUCCUAAGGAAAAGGCUGCGGGUUCGAGUCCCGUACGGAACG [A14U A21C G41A A45G] | ≤ 0.5 |
| GUUCCGUUGGCGUUAUGGUAUCGCGUCUCCCUCCUAAGGAGAAGACUGCGGGUUCGAGUCCCGUACGGCACG [A14U A21U A69C] | 0.566 |
| GUUCCGUUGGCGUUAUGGUGACGCGUCUCCCUCCUAAGGAGAAGACUGCGGGUUCGAGUCCCGUACGGAACG [A14U A20G] | 0.749 |
| GUUCCGUUGGCGUUAUGGUUACGCGUCUCCCUCCUAAGGAGAAGACUGCGGGUUCGAGUCCCGUACGGAACG [A14U A20U] | 0.588 |
| GUUCCGUUGGCGUUAUGGUAACGCGUCUCCCUCCUUAGGAAAAGACUGGGGGUUCGAGUCCCGUACGGAACG [A14U A36U G41A C49G] | ≤ 0.5 |
| GUUCCGUUGGCGUUAUGGUAACGCGUCUCCCUCCUAAGGAGAGGACUGCGGGUUCGAGUCCUGUACGGAACG [A14U A43G C62U] | ≤ 0.5 |

| Variant | yeast fitness |
| --- | --- |
| GUUCCGUUGGCGUUAUGGUAACGCGUCUCCCUCCUUAGGAGAAGACUGCGGGUUCGAGUCCCGUACGGAACG [A14U A36U] | 0.531 |
| GUUCCGUUGGCGUUAUGGUAACGCGUCUCCCUCCUCAGGAGAAGACUGCGGGUUCGAGUCCCGUACGGAACG [A14U A36C] | 0.586 |
| GUUCCGUUGGCGUUAUGGUAGCGCGUCUCCCUCCUAAGGAGAAGACUGCGGGUUCGAGUCGCGUACGGAUCG [A14U A21G C61G A70U] | ≤ 0.5 |
| GUUCCGUUGGCGUUAUGGUAACGCGUCUCCCUCCUAAGGUGUAGACUGCGAGUUCGAGUCCCGUACGGAACG [A14U A40U A42U G51A] | 0.62 |
| GUUCCGUUGGCGUUAUGGUAACGCGUCUCCCUCCUACGGAGAAAACUGCGGGUUCGAGUCCCGUACGGAACG [A14U A37C G44A] | 0.757 |
| GUUCCGUUGGCGUUAUGGUAACGCGUCUCCCUCCUAAGGAGUAGACUGCGGGUUCGAGUCUCGUAUGGAACG [A14U A42U C61U C66U] | ≤ 0.5 |
| GUUCCGUUGGCGUUAUGGUACCGCGUCUCCCUCCUCAGGAGAAGACUGAGGGUUCGAGUCCCGUGGGGAACG [A14U A21C A36C C49A A65G C66G] | 0.567 |
| GUUCCGUUGGCGUUAUGGUAACGCGUCUCCCUCCUAAGGUGAAGACUGCGGGUUCGAGUCCCGUACAGAACG [A14U A40U G67A] | 0.539 |
| GUUCCGUUGGCGUUAUGGUUACGCGUCUCCCUCCUAAGGAGAAGACUGCGGGUUCGAGUCCCAUACGGAACG [A14U A20U G63A] | ≤ 0.5 |
| GUUCCGUUGGCGUUAUGGUAUCGCGUCUCCCGCCUAGGGAGAAGGCUGCGGGUUAGAGUCCCGUACGGAACG [A14U A21U U32G A37G A45G C55A] | ≤ 0.5 |
| GUUCCGUUGGCGUUAUGGUAACGCGUCUCCCUCCUACGGAGAAAACUGCGGGUUCGAGUCCCGUACGGAGCG [A14U A37C G44A A70G] | 0.551 |
| GUUCCGUUGGCGUUAUGGUAACGCGUCUCCCUCCUAAGGAGACGACUGCGGGUUCGAGUCCUGUAUGGAACG [A14U A43C C62U C66U] | ≤ 0.5 |
| GUUCCGUUGGCGUUAUGGUAUCGCGUCUCCCUCCUAAGGAGAAGACUGUGGGUUCGAGUCCCGUACCGAACG [A14U A21U C49U G67C] | ≤ 0.5 |
| GUUCCGUUGGCGUUAUGGUAGCGCGUCUCCCUCCUAAGCAGAAGGCUGCGGGCUCGAGUCCUGUACGGAACG [A14U A21G G39C A45G U53C C62U] | ≤ 0.5 |
| GUUCCGUUGGCGUUAUGGUAACGCGUCUCCCUCCUAAGGAGAGGACUGCGGGUUGGAGUCCCGUACGGAACG [A14U A43G C55G] | ≤ 0.5 |
| GUUCCGUUGGCGUUAUGGUAACGCGUCUCCCUCCUUAGGAGAAGACUGCGGGUUCGAGUCCCAUACGGAACG [A14U A36U G63A] | 0.533 |
| GUUCCGUUGGCGUUAUGGUAACGCGUCUCCCUCCUUAAGAGAAGACUGCGGGUUCGAGUCCCGUACGGAACG [A14U A36U G38A] | ≤ 0.5 |
| GUUCCGUUGGCGUUAUGGUUACGCGUCUCCCUCCUAAGGAGAAGACUGCGGUUUCGAGUCCCGUACGGAACG [A14U A20U G52U] | 0.591 |
